Test results: ChEMBL document CHEMBL1135992, “Quantitative structure-activity relationship analysis of functionalized amino acid anticonvulsant agents using k nearest neighbor and simulated annealing PLS methods” (2002)

Key:
Type in all cases: functional
Mus musculus [1] = assay: Anticonvulsant activity in mice following i.p. treatment and Maximal Electroshock Seizure (MES) test.
Procedure, shortened: (§1)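 Mice (18–25 g) received the compound ip as a suspension in 0.5% (w/v) methylcellulose in water. A 60-cycle alternating current of 50 mA was applied for 0.2 s. Protection was defined as abolition of the hindlimb tonic extensor component. […] ED50 and 95% confidence interval were calculated by Finney's methods.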

Mus musculus [2] = assay: In vivo anticonvulsant activity in male albino mice using the maximal electroshock (MES) test after intraperitoneal administration; value ranges from 34.9-54.3; details: ip
Procedure, shortened: (§2)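 Mice (18–25 g) received the test agent intraperitoneally as a suspension in 0.5% (w/v) methylcellulose in water. A 60-cycle alternating current at 50 mA was applied for 0.2 s, and protection meant abolition of the hindlimb tonic extensor component. The ED50 was determined at the time of peak effect in groups of at least eight mice. At least two doses fell between 100% and 0% protection, and the 95% confidence interval was calculated by Finney's method.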

Mus musculus [3] = assay: In vivo anticonvulsant activity in male albino mice using the maximal electroshock seizure(MES) test upon intraperitoneal administration, expressed as logarithm of effective dose; procedure, shortened: as §2
Mus musculus [4] = assay: In vivo anticonvulsant activity in male albino mice using the maximal electroshock (MES) test after intraperitoneal administration (exp 1); details: ip; procedure, shortened: as §1
Mus musculus [5] = assay: In vivo anticonvulsant activity in male albino mice using the maximal electroshock (MES) test after intraperitoneal administration (exp 2); details: ip; procedure, shortened: as §1
Mus musculus [6] = assay: In vivo anticonvulsant activity in male albino mice using the maximal electroshock seizure(MES) test upon intraperitoneal administration (exp 2); details: ip; procedure, shortened: as §1
Mus musculus [7] = assay: In vivo anticonvulsant activity in male albino mice using the maximal electroshock seizure(MES) test upon intraperitoneal administration, expressed as logarithm of effective dose; value ranges from 2.58 to 3.06; procedure, shortened: as §2
Mus musculus [8] = assay: In vivo anticonvulsant activity in male albino mice using the maximal electroshock seizure(MES) test upon intraperitoneal administration (exp 1); details: ip; procedure, shortened: as §1
Mus musculus [9] = assay: In vivo anticonvulsant activity in male albino mice using the maximal electroshock (MES) test after intraperitoneal administration; value ranges from 85.7-151; details: ip
Mus musculus [10] = assay: In vivo anticonvulsant activity in male albino mice using the maximal electroshock seizure(MES) test upon intraperitoneal administration; value ranges from 15 to 19; details: ip
Mus musculus [11] = assay: In vivo anticonvulsant activity in male albino mice using the maximal electroshock seizure(MES) test upon intraperitoneal administration; value ranges from 46 to 61; details: ip
Mus musculus [12] = assay: In vivo anticonvulsant activity in male albino mice using the maximal electroshock seizure(MES) test upon intraperitoneal administration, expressed as logarithm of effective dose; value ranges from 2.01 to 2.63

SMILES	Log ED50 (Mus musculus [1]) [uM kg-1]	Log ED50 (Mus musculus [3]) [uM kg-1]	other results
CC(=O)NC(C(=O)NCc1ccccc1)N(C)C (configuration not stated)	2.26	–	–
CC(=O)NC(N)C(=O)NCc1ccccc1 (configuration not stated)	2.47	–	–
CC(=O)NC(C(=O)NCc1ccccc1)N(N)c1ccccc1 (configuration not stated)	2.14	–	ED50 (Mus musculus [2]): 42.8 mg/kg
CC(=O)NC(C(=O)NCc1ccccc1)c1cccs1 (configuration not stated)	–	2.19	–
CC(=O)NC(C(=O)NCc1cc(F)ccc1F)c1ccco1 (configuration not stated)	–	1.89	–
CC(=O)NC(C(=O)NCc1ccccc1)c1ccc(C)[nH]1 (configuration not stated)	–	2.12	–
CC(=O)NC(C(=O)NCc1ccc(F)cc1)c1ccco1 (configuration not stated)	–	1.64	–
CC(N)C(=O)NCc1ccccc1 (configuration not stated)	3.23	–	ED50 (Mus musculus [4]): > 100 mg/kg; ED50 (Mus musculus [5]): < 300 mg/kg
CC(=O)NC(C(=O)NCc1ccccc1)n1cccc1 (configuration not stated)	2.47	–	–
CC(=O)NC(C(=O)NCc1ccccc1)c1ncccn1 (configuration not stated)	–	1.46	–
CCC(=O)NC(COC)C(=O)NCc1ccccc1 (configuration not stated)	–	–	ED50 (Mus musculus [6]): < 300 mg/kg; Log ED50 (Mus musculus [7]): 3.06 uM kg-1; ED50 (Mus musculus [8]): > 100 mg/kg
C/C(S)=N\C(C(=O)NCc1ccccc1)c1ccco1 (configuration not stated)	–	1.8	–
CC(=O)NC(C(=N)NO)C(=O)NCc1ccccc1 (configuration not stated)	2.63	–	ED50 (Mus musculus [9]): 112 mg/kg
CC(=O)NC(C(=O)NCc1cccc(F)c1)c1ccco1 (configuration not stated)	–	1.66	–
C=CCC(NC(C)=O)C(=O)NCc1ccccc1 (configuration not stated)	–	2.16	–
CC(=O)NC(C(=O)NCc1ccccc1)c1ccccc1 (configuration not stated)	–	2.06	–
CON(C)C(NC(C)=O)C(=O)NCc1ccccc1 (configuration not stated)	1.4	–	–
CCOCC(NC(C)=O)C(=O)NCc1ccccc1 (configuration not stated)	–	1.81	ED50 (Mus musculus [10]): 17 mg/kg
CONC(NC(C)=O)C(=O)NCc1ccccc1 (configuration not stated)	1.39	–	–
COCC(NC(C)=O)C(=O)N(C)Cc1ccccc1 (configuration not stated)	–	–	ED50 (Mus musculus [6]): < 300 mg/kg; Log ED50 (Mus musculus [7]): 3.06 uM kg-1; ED50 (Mus musculus [8]): > 100 mg/kg
CC(=O)NC(O)C(=O)NCc1ccccc1 (configuration not stated)	2.56	–	–
COC(NC(C)=O)C(=O)NCc1ccccc1 (configuration not stated)	2.62	–	–
CCNC(NC(C)=O)C(=O)NCc1ccccc1 (configuration not stated)	2.23	–	–
CC(=O)NC(NNC(=O)OCc1ccccc1)C(=O)NCc1ccccc1 (configuration not stated)	2.18	–	–
CNC(NC(C)=O)C(=O)NCc1ccccc1 (configuration not stated)	2.28	–	–
CCOC(NC(C)=O)C(=O)NCc1ccccc1 (configuration not stated)	2.39	–	–
CC(=O)NC(C(=O)NCc1ccccc1)c1ccc[nH]1 (configuration not stated)	–	1.77	–
CC(=O)NC(C(=O)NCc1ccccc1)c1ccco1 (configuration not stated)	–	1.58	–
O=C(NCc1ccccc1)C1CCCCN1 (configuration not stated)	–	2.38	ED50 (Mus musculus [11]): 53 mg/kg
COCC(NC=O)C(=O)NCc1ccccc1 (configuration not stated)	–	–	Log ED50 (Mus musculus [12]): 2.63 uM kg-1; ED50 (Mus musculus [6]): < 100 mg/kg; ED50 (Mus musculus [8]): > 30 mg/kg
